Changes are numbered by the printed parent chain. The source made the active and inactive calls. No cut-off for these calls is given here.
Tests used:
Androgen receptor = biological target: T1, Androgen receptor (Homo sapiens, UniProt P10275); assay: Inhibition of androgen receptor transcriptional activity in human LNCaP cells after 3 days by eGFP assay; assay type: cell-based
T1 sequence (P10275 whole entry): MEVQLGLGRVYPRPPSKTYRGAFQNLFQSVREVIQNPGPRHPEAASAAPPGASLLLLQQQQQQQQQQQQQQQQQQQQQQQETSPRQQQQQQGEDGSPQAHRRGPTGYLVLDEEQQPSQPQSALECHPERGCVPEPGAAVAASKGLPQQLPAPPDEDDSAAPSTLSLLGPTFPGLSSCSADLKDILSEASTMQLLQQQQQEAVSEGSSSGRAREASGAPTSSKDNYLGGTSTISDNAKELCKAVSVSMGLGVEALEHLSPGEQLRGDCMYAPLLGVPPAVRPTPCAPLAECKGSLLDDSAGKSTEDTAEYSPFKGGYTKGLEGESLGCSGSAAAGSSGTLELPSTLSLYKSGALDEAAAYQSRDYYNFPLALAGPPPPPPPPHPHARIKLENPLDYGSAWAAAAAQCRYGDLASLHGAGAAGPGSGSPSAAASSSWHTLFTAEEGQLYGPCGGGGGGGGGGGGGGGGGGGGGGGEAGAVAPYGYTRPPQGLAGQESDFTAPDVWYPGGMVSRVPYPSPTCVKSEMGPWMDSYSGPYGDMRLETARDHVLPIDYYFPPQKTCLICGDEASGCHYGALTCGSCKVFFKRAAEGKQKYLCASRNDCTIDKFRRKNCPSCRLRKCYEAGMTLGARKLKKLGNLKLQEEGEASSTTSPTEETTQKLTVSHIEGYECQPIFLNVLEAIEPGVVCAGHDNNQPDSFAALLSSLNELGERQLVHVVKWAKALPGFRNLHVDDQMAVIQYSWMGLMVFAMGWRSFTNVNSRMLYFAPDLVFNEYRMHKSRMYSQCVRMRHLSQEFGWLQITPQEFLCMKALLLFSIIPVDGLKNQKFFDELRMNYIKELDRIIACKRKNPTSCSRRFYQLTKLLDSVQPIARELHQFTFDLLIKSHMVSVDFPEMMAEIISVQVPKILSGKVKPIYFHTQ

[1] = biological target: T2, Glucocorticoid receptor (Homo sapiens) (UniProt P04150); assay: Inhibition of glucocorticoid receptor (unknown origin) transcriptional activity at […]
T2 sequence (whole entry): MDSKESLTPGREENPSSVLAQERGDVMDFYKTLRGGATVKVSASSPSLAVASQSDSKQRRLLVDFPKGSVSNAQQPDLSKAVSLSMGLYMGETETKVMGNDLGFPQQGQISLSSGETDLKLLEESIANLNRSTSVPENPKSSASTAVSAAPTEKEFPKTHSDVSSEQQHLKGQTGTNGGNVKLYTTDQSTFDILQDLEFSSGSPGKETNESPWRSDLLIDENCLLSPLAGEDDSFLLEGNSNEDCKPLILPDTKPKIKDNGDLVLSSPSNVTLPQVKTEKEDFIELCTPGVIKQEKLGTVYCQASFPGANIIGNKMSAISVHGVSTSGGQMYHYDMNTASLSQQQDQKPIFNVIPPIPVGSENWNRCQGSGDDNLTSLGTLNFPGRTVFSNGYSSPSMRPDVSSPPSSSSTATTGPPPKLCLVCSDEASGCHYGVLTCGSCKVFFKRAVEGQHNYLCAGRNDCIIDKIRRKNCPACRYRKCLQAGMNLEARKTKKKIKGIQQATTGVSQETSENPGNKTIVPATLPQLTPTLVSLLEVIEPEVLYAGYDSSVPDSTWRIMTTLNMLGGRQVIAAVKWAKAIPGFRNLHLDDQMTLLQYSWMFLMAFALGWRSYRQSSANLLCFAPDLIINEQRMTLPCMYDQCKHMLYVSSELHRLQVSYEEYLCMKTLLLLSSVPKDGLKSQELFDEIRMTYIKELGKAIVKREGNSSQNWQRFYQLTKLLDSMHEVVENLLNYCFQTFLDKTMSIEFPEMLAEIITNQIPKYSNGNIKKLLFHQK
Summary of the method: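 PC3 cells were starved 5 days in RPMI 1640 with 5% charcoal-stripped serum. They were cotransfected with GR or PR plasmid plus 50 ng ARR3tk-luciferase, and 48 h later treated with compound for 24 h. Stimulation was 1 nM dexamethasone (GR) or progesterone (PR). Luciferase luminescence was read from cell lysates.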

[2] = tested on: T3, Androgen receptor (Homo sapiens), P10275 [Q592D]; assay: Inhibition of human androgen receptor Q592D mutant expressed in human PC3 cells assessed as inhibition of transcription activity after 24 hrs by luciferase reporter gene assay; assay type: cell-based; conditions: PC-3
T3 sequence (whole entry): T1 sequence (P10275 whole entry) with Q592D
Summary of the method: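 PC3 cells were starved 5 days in RPMI 1640 with 5% charcoal-stripped serum and seeded at 5000 cells/well. After 24 h they were cotransfected with AR-V7 or hAR mutant plasmid plus 50 ng ARR3tk-luciferase. At 48 h post-transfection, compounds were added for 24 h with 0.1 nM R1881. Luminescence was read from passive-lysis-buffer lysates; mutant tests used 10 μM.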

SMILES	IC50 (Androgen receptor) [nM]	inhibition [1]	inhibition [2]
c1ccc(-c2csc(N3CCOCC3)n2)cc1	330	inactive	inactive
Brc1ncn(-c2csc(N3CCOCC3)n2)c1Br	120	inactive	inactive

— ChEMBL document CHEMBL3352043, “Discovery of small-molecule inhibitors selectively targeting the DNA-binding domain of the human androgen receptor” (J Med Chem, 2014)
